The record followed here is ChEMBL document CHEMBL2010648, “Discovery of novel anti-inflammatory drug-like compounds by aligning in silico and in vivo screening: the nitroindazolinone chemotype” (Eur J Med Chem, 2011).

Data set [1] concerns J774. Briefly: Cytotoxicity against mouse J774 cells at 100 ug/mL after 24 hrs by MTT assay. It is filed as functional. The gist of the method:
(§1)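 J774 macrophages in RPMI-1640 with 20% heat-inactivated FCS were seeded at 70,000 cells/well and allowed to attach for 24 h at 37 °C. They were exposed to compounds for 24 h (final DMSO ≤0.2%), then given MTT 0.4 mg/mL for 60 min; formazan was dissolved in DMSO and read at OD595. %Cytotoxicity was calculated against growth controls, corrected for compound-in-medium blanks. Each concentration was tested three times, in duplicate assays.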
For orientation: Tetrazolium dyes change colour on reduction, which living cells bring about.

In data set [2] the test system is J774. Briefly: Cytotoxicity against mouse J774 cells at 1 ug/mL after 24 hrs by MTT assay. In kind it is functional. The gist of the method: as §1
Data set [3] has as its system J774. Briefly: Cytotoxicity against mouse J774 cells at 10 ug/mL after 24 hrs by MTT assay. In kind it is functional. An outline of the steps: as §1
The species entered for data set [4] is Danio rerio. Briefly: Antiinflammatory activity in transgenic zebrafish larvae harboring Fli-1 gene assessed as LPS-stimulated leukocyte migration to injury zone of tail transected larvae at 0.3 uM after 20 to 22 hrs by microscopy. In kind it is functional. An outline of the steps: (§2)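 Transgenic fli-1:EGFP zebrafish were reared in E3 at 28 °C, with PTU added at 20 hpf. Compounds were dissolved in DMSO and diluted in Danieau's, with final DMSO ≤1%. Ten 4-dpf larvae per group were pretreated for 1 h, anaesthetised with tricaine and tail-transected. They were then incubated with compound plus LPS for 20–22 h, fixed in 4% PFA and stained with Leucognost. Leukocyte migration to the tail tip was scored microscopically as relative leukocyte migration. Run in triplicate.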

The species named for data set [5] is Danio rerio. Briefly: Antiinflammatory activity in transgenic zebrafish larvae harboring Fli-1 gene assessed as LPS-stimulated leukocyte migration to injury zone of tail transected larvae at 3 uM after 20 to 22 hrs by microscopy. In kind it is functional. An outline of the steps:
as §2

Data set [6] is filed under the species Danio rerio. The data set can be described thus: Antiinflammatory activity in transgenic zebrafish larvae harboring Fli-1 gene assessed as LPS-stimulated leukocyte migration to injury zone of tail transected larvae at 1 uM after 20 to 22 hrs by microscopy. It is filed as functional. An outline of the steps: as §2
The species entered for data set [7] is Danio rerio. Briefly: Toxicity in transgenic zebrafish larvae harboring Fli-1 gene assessed as maximum tolerated dosage after 24 hrs. It is filed as organism-based. The settings on record: in vivo. The gist of the method:
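Fertilized eggs of the fli-1:EGFP line reared in E3 embryo medium at 28 °C, with PTU added at 20 hpf to block pigmentation. Compounds were dissolved in DMSO and diluted in Danieau's 0.3X, final DMSO ≤1%. Larvae at 4 dpf, 5 per well, were exposed for 24 h to 10, 30 and 100 (highest) concentrations and checked by light microscopy at 5 dpf. MTC is the highest concentration giving no death or toxicity signs.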

Data set [8] concerns Mus musculus. Briefly: Antiinflammatory activity against TPA-induced ear edema in Swiss mouse assessed as inhibition of increase in ear weight at 0.5 mg/ear administered topically measured after 4 hrs relative to control. In kind it is functional. The gist of the method:
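Female Swiss mice (25–30 g, groups of six) received TPA in acetone topically on the right ear, with the left ear as control. Compound in acetone was applied at the same time. After 4 h, 6 mm punches from both ears were weighed. Oedema was taken as the weight difference between ears, and inhibition % was calculated versus the vehicle group. Mean ± SEM, Dunnett's test.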

The species named for data set [9] is Mus musculus. The data set can be described thus: Inhibition of MPO activity in TPA-induced Swiss mouse ear tissue homogenates after 3 mins relative to control. In kind it is functional, organism-based. Details: concentration or dose not given beside the values. The gist of the method: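 Ear tissue was homogenised at 0 °C in 80 mM phosphate buffer with 0.5% HTAB, then centrifuged at 10300g for 20 min at 4 °C. Supernatant, in triplicate, was mixed with phosphate buffer (pH 5.4) and H2O2. The reaction was started with TMB in 8% DMF, run 3 min at 37 °C and stopped with NaOAc/HOAc pH 3.0. A630 was read, and inhibition % was calculated versus the vehicle group.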

Data set [10] is filed under the species Danio rerio. Briefly: Toxicity to transgenic zebrafish larvae harboring Fli-1 gene at 100 uM after 24 hrs. The settings on record: in vivo.
For data set [11], the species on record is Danio rerio. The data set can be described thus: Antiinflammatory activity in transgenic zebrafish larvae harboring Fli-1 gene assessed as LPS-stimulated leukocyte migration to injury zone of tail transected larvae at 10 uM after 20 to 22 hrs by microscopy. In kind it is functional. An outline of the steps: as §2
For data set [12], the species on record is Danio rerio. Briefly: Antiinflammatory activity in transgenic zebrafish larvae harboring Fli-1 gene assessed as LPS-stimulated leukocyte migration to injury zone of tail transected larvae at 30 uM after 20 to 22 hrs by microscopy. It is filed as functional. An outline of the steps: as §2
Data set [13] is filed under the species Danio rerio. Briefly: Antiinflammatory activity in transgenic zebrafish larvae harboring Fli-1 gene assessed as LPS-stimulated leukocyte migration to injury zone of tail transected larvae at 100 uM after 20 to 22 hrs by microscopy. It is filed as functional. An outline of the steps: as §2
For data set [14], the system named is J774. Briefly: Cytotoxicity against mouse J774 cells at 256 uM after 24 hrs by MTT assay. In kind it is functional. The gist of the method: as §1
Data set [15] relates to J774. Briefly: Cytotoxicity against mouse J774 cells at 128 uM after 24 hrs by MTT assay. In kind it is functional. The gist of the method:
as §1

The subject of data set [16] is J774. Briefly: Cytotoxicity against mouse J774 cells at 64 uM after 24 hrs by MTT assay. It is filed as functional. An outline of the steps: as §1

Each structure is given as a SMILES string. Some results are limits rather than exact numbers.

As a reminder, the inhibition is the drop in the measured response relative to a control, in per cent. Consider `O=C1C2=Cc3ccccc3CCN2c2ccccc21`, for which the Activity is 73.1% with J774 [1], 3.4% in the data set with J774 [2], 9.4% in the data set on J774 [3] and “Toxic” in the data set listed under Danio rerio [10]. In addition, the Ratio in the data set listed under Danio rerio [4] was 0.64; in the data set listed under Danio rerio [5], 0.24; in the data set listed under Danio rerio [6], 0.4. Moreover, in the data set listed under Danio rerio [7], the MTD amounted to 3 µM. Also, the “inhibition (INH)” value with Mus musculus [8] came out at 73%. Besides, the inhibition in the data set filed under Mus musculus [9] is 56%.
Regarding `COc1ccc2c(c1)c(CC(=O)O)c(C)n2C(=O)c1ccc(Cl)cc1` [INDOMETHACIN], the Ratio in the data set listed under Danio rerio [11] turned out to be 0.48; in the data set filed under Danio rerio [4] it was 0.57; in the data set listed under Danio rerio [12], 0.38; in the data set listed under Danio rerio [5], 0.5; in the data set listed under Danio rerio [6], 0.54; in the data set filed under Danio rerio [13], 0.28. Also, the MTD in the data set listed under Danio rerio [7] was more than 100 µM. In the data set with Mus musculus [8], the “inhibition (INH)” value is reported as 97%. Moreover, the inhibition in the data set listed under Mus musculus [9] was found to be 61%.
With `CCCCCn1c2ccc([N+](=O)[O-])cc2c(=O)n1Cc1ccccc1`, the Activity in the data set with J774 [14] worked out at 80.99%; with J774 [15], 71.75%; in the data set on J774 [16] it was 54.14%. Further, the Ratio in the data set listed under Danio rerio [11] is listed as 0.27; in the data set listed under Danio rerio [5] it was 0.67; in the data set listed under Danio rerio [6], 0.68. Also, the MTD in the data set listed under Danio rerio [7] is 10 µM. In addition, in the data set with Mus musculus [8], the “inhibition (INH)” value is 92%. In the data set listed under Mus musculus [9], the inhibition was 46%.
With `O=c1c2cc([N+](=O)[O-])ccc2n(Cc2ccccc2)n1Cc1ccccc1`, the Activity is listed as 57.87% in the data set on J774 [14], 64% with J774 [15] and 9.77% with J774 [16]. Also, the Ratio is listed as 0.35 in the data set filed under Danio rerio [11], 0.65 in the data set listed under Danio rerio [5] and 0.58 in the data set listed under Danio rerio [6]. Moreover, the MTD in the data set filed under Danio rerio [7] stood at 10 µM. Besides, in the data set on Mus musculus [8], the “inhibition (INH)” value came to 80%. Besides, the inhibition in the data set filed under Mus musculus [9] was 36%.
